In ChEMBL document CHEMBL4699593, “Identification of 2,4-Disubstituted Imidazopyridines as Hemozoin Formation Inhibitors with Fast-Killing Kinetics and In Vivo Efficacy in the Plasmodium falciparum NSG Mouse Model” (J Med Chem, 2020):
Values after ≈ are worked out from the molar mass of the structure shown. Active and inactive are the calls of the source. No cut-off for these calls is given here.

Columns and labels:
[1] = Tmax in Plasmodium falciparum 3D70087/N9 infected NSG mouse at 1.5 mg/kg, po by LC-MS/MS analysis; assay type: ADME, organism-based; settings: in vivo
In short: (§1)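 P. falciparum-infected NSG mice received escalating single oral doses of 1.5, 5, 15, 50 and 100 mg/kg.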

[2] = Cmax in Plasmodium falciparum 3D70087/N9 infected NSG mouse at 15 mg/kg, po by LC-MS/MS analysis; assay type: ADME, organism-based; parameters: route oral, dose 15 mg/kg; settings: in vivo
In short: (§2)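 Oral (PO) dosing of NSG (NODscidIL2Rγnull) mice infected with P. falciparum. Cmax and AUC0–24 are taken from the infected-mouse PK analysis and are also expressed divided by dose.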

[3] = Terminal half life in Balb/C mouse at 20 mg/kg, po by LC-MS/MS analysis; assay type: ADME, organism-based; settings: in vivo, read-out: beta t1/2 (converted)
In short: (§3)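 Healthy Balb/c mice were given the compound i.v. or orally. Parameters come from non-compartmental analysis: AUC from 0 h to t_last, blood clearance, volume at steady state, terminal half-life, Tmax. Oral bioavailability F is derived from the i.v. and p.o. data.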

[4] = Lipophilicity, log D of compound at pH 7.4; assay type: physicochemical; settings: buffer
Plasmodium falciparum [5] = assay: Antimalarial activity against asexual ring stage of Plasmodium falciparum NF54 measured after 24 hrs by [3H]hypoxanthine incorporation assay; assay type: functional, organism-based
In short: (§4)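 Tested on a synchronized asexual blood-stage culture of P. falciparum, with IC50 determined separately for the ring and the schizont stage.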

[6] = Aqueous solubility of compound in phosphate buffer saline at pH 6.5 incubated for 20 hrs under shaking condition by shake-flask method based HPLC-DAD analysis; assay type: physicochemical; settings: phosphate buffered saline
In short: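 Equilibrium aqueous solubility was measured at pH 6.5 using a miniaturized shake-flask method.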

[7] = Dose normalized AUC (0 to 24 hrs) in Plasmodium falciparum 3D70087/N9 infected NSG mouse at 15 mg/kg, po by LC-MS/MS analysis; assay type: ADME, organism-based; settings: in vivo; in short: as §2
Plasmodium falciparum [8] = assay: Antimalarial activity against asexual schizont stage of Plasmodium falciparum NF54 measured after 24 hrs by [3H]hypoxanthine incorporation assay; assay type: functional, organism-based; in short: as §4
[9] = Clearance in Balb/C mouse blood at 2 mg/kg, iv by LC-MS/MS analysis; assay type: ADME, organism-based; settings: whole blood
In short: (§5)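 Healthy Balb/c mice dosed i.v. or orally. Parameters come from non-compartmental analysis of compound concentration over time. […] Clearance is blood clearance (CL_b).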

[10] = Selectivity index, ratio of CC50 for cytotoxicity against CHO cells assessed as reduction in cell viability to IC50 for antiplasmodial activity against multidrug-sensitive Plasmodium falciparum NF54 assessed as reduction in parasite growth; assay type: toxicity, cell-based; settings: hamster, read-out: Ratio CC50/IC50
[11] = Cmax in Plasmodium falciparum 3D70087/N9 infected NSG mouse at 1.5 mg/kg, po by LC-MS/MS analysis; assay type: ADME, organism-based; parameters: route oral, dose 1.5 mg/kg; settings: in vivo; in short: as §2
Plasmodium falciparum [12] = assay: Antiplasmodial activity against early ring-stage synchronized Plasmodium falciparum assessed as decrease in hemozoin formation after 32 hrs by Giemsa-staining based haemocytometric counting method; assay type: functional, organism-based
CHO = assay: Cytotoxicity against CHO cells assessed as reduction in cell viability by MTT assay; assay type: cell-based, Cricetulus griseus; settings: chinese hamster
In short: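 Cytotoxicity was measured in Chinese hamster ovary (CHO) cells and reported as CC50. The selectivity index is CC50 divided by NF54 IC50.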

[13] = Cmax in Plasmodium falciparum 3D70087/N9 infected NSG mouse at 50 mg/kg, po by LC-MS/MS analysis; assay type: ADME, organism-based; parameters: route oral, dose 50 mg/kg; settings: in vivo; in short: as §2
[14] = Dose normalized AUC (0 to 24 hrs) in Plasmodium falciparum 3D70087/N9 infected NSG mouse at 1.5 mg/kg, po by LC-MS/MS analysis; assay type: ADME, organism-based; settings: in vivo; in short: as §2
[15] = Cmax in Balb/C mouse at 2 mg/kg, iv by LC-MS/MS analysis; assay type: ADME, organism-based; parameters: route intravenous, dose 2 mg/kg; settings: in vivo; in short: as §5
[16] = Dose normalized AUC (0 to 24 hrs) in Plasmodium falciparum 3D70087/N9 infected NSG mouse at 100 mg/kg, po by LC-MS/MS analysis; assay type: ADME, organism-based; settings: in vivo; in short: as §2
[17] = Tmax in Plasmodium falciparum 3D70087/N9 infected NSG mouse at 50 mg/kg, po by LC-MS/MS analysis; assay type: ADME, organism-based; settings: in vivo; in short: as §1
[18] = Cmax in Plasmodium falciparum 3D70087/N9 infected NSG mouse at 200 mg/kg, po by LC-MS/MS analysis; assay type: ADME, organism-based; parameters: route oral, dose 200 mg/kg; settings: in vivo; in short: as §2
[19] = Dose normalized Cmax in Plasmodium falciparum 3D70087/N9 infected NSG mouse at 15 mg/kg, po by LC-MS/MS analysis; assay type: ADME, organism-based; settings: in vivo; in short: as §2
Plasmodium falciparum [20] = assay: Antimalarial activity against Plasmodium falciparum 3D70087/N9 infected in NOD-SCID IL2Rgamma null mouse assessed as parasitemia at 100 mg/kg, po qd administered for 4 days measured on day 6 post-infection by microscopy based flow cytometry; assay type: functional, organism-based; settings: time 4.0 day
[21] = Oral bioavailability in Balb/C mouse at 20 mg/kg by LC-MS/MS analysis; assay type: ADME, organism-based; settings: in vivo; in short: as §3
[22] = Dose normalized Cmax in Plasmodium falciparum 3D70087/N9 infected NSG mouse at 50 mg/kg, po by LC-MS/MS analysis; assay type: ADME, organism-based; settings: in vivo; in short: as §1
[23] = Dose normalized Cmax in Plasmodium falciparum 3D70087/N9 infected NSG mouse at 5 mg/kg, po by LC-MS/MS analysis; assay type: ADME, organism-based; settings: in vivo; in short: as §1
[24] = AUC (0 to 24 hrs) in Plasmodium falciparum 3D70087/N9 infected NSG mouse at 200 mg/kg, po by LC-MS/MS analysis; assay type: ADME, organism-based; parameters: time < 24 hr, route oral, dose 200 mg/kg; settings: in vivo; in short: as §2
[25] = Tmax in Balb/C mouse at 20 mg/kg, po by LC-MS/MS analysis; assay type: ADME, organism-based; settings: in vivo; in short: as §3
[26] = AUC (0 to 24 hrs) in Plasmodium falciparum 3D70087/N9 infected NSG mouse at 1.5 mg/kg, po by LC-MS/MS analysis; assay type: ADME, organism-based; parameters: time < 24 hr, route oral, dose 1.5 mg/kg; settings: in vivo; in short: as §2
[27] = Dose normalized Cmax in Balb/c mouse at 20 mg/kg, po by LC-MS/MS analysis; assay type: ADME, organism-based; settings: in vivo; in short: as §5
[28] = Dose normalized Cmax in Plasmodium falciparum 3D70087/N9 infected NSG mouse at 100 mg/kg, po by LC-MS/MS analysis; assay type: ADME, organism-based; settings: in vivo; in short: as §2
[29] = Cmax in Plasmodium falciparum 3D70087/N9 infected NSG mouse at 5 mg/kg, po by LC-MS/MS analysis; assay type: ADME, organism-based; parameters: route oral, dose 5 mg/kg; settings: in vivo; in short: as §2
[30] = biological target: Voltage-gated inwardly rectifying potassium channel KCNH2 (Homo sapiens, UniProt Q12809); assay: Inhibition of human ERG by patch clamp method
Voltage-gated inwardly rectifying potassium channel KCNH2, sequence (Q12809 whole entry): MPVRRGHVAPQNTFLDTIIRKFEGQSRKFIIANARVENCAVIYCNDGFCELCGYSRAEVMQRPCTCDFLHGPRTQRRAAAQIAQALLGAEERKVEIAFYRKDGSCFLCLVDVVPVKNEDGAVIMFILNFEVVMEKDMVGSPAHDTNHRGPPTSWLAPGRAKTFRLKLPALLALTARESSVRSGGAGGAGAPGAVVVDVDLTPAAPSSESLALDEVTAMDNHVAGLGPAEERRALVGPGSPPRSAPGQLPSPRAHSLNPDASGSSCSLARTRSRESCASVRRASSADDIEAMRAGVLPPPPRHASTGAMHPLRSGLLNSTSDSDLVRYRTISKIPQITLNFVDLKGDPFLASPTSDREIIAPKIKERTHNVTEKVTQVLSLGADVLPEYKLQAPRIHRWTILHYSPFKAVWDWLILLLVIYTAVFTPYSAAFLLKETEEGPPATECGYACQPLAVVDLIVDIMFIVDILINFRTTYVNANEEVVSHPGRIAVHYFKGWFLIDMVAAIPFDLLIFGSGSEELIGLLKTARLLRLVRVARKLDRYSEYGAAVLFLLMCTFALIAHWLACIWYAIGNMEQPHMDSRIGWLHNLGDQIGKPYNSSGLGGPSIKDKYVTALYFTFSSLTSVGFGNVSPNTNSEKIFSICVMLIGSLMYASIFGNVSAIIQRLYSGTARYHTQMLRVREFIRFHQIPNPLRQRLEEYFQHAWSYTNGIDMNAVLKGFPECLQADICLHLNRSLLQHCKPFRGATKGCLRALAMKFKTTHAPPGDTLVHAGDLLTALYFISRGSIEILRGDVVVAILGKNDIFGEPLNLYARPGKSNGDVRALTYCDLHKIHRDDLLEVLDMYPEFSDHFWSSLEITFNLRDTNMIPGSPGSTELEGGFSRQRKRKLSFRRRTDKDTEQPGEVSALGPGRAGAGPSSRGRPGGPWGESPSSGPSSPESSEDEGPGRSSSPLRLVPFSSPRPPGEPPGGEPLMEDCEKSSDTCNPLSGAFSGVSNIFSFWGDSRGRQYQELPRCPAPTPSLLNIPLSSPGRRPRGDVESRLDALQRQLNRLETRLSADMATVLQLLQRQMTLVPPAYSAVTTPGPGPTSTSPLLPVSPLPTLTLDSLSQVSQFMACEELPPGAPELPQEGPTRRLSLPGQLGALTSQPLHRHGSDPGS

[31] = Drug metabolism in mouse blood assessed as oxidation and glucuronidation by LC-MS/MS analysis; assay type: ADME, tissue-based
[32] = Tmax in Plasmodium falciparum 3D70087/N9 infected NSG mouse at 100 mg/kg, po by LC-MS/MS analysis; assay type: ADME, organism-based; settings: in vivo; in short: as §1
Plasmodium falciparum [33] = assay: Antimalarial activity against asexual blood stage Plasmodium falciparum assessed as reduction in parasitemia by measuring lag time at 10 times IC50; assay type: functional
Hemozoin = assay: Inhibition of beta-hematin formation assessed as reduction in hemozoin formation incubated for 5 hrs by NP40 detergent-mediated assay
In short: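 Synthetic hemozoin (β-hematin) formation is driven by the detergent Nonidet P-40. Pyridine is then added to detect unreacted hematin. IC50 is derived from this read-out.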

CN1CCN(CC2CCN(c3nccc4[nH]c(-c5cc(F)cc(F)c5)nc34)CC2)CC1
Tmax [1]: 1.5 h
Cmax [2]: 810 nM
half-life [3]: 32.7 h
logD [4]: 2.6
IC50 (Plasmodium falciparum [5]): 0.027 µM
solubility thermodynamic at 20 h [6]: 200 µM (≈ 85.3 µg/mL)
AUC/dose [7]: 65 µM·kg·min/mg
IC50 (Plasmodium falciparum [8]): 0.06 µM
clearance [9]: 20.2 mL/min/kg
selectivity ratio [10]: 1040
Cmax [11]: 40 nM
Activity (Plasmodium falciparum [12]): Active
CC50 (CHO): 23 µM
Cmax [13]: 2840 nM
AUC/dose [14]: 31 µM·kg·min/mg
Cmax [15]: 600 nM
AUC/dose [16]: 51 µM·kg·min/mg
Tmax [17]: 12.5 h
Cmax [18]: 2840 nM
Cmax/dose [19]: 0.05 µM·kg/mg
Activity (Plasmodium falciparum [20]): Below limit of detection
bioavailability [21]: 83%
Cmax/dose [22]: 0.06 µM·kg/mg
Cmax/dose [23]: 0.03 µM·kg/mg
AUC(0-t) at 24 h [24]: 51.7 µM·h
Tmax [25]: 1.7 h
AUC [26]: 46 µM·min
Cmax/dose [27]: 0.08 µM·kg/mg
Cmax/dose [28]: 0.07 µM·kg/mg
Cmax [29]: 130 nM
IC50 [30]: > 30 µM
Drug metabolism [31]: Metabolite_Detected
Tmax [32]: 1 h
Time (Plasmodium falciparum [33]): 0 h
IC50 (Hemozoin): 24 µM
